Experimental data from the RNAGym collection of RNA variant scans (doi:10.1038/s41586-018-0170-7).

B1: tRNA (parent)
chain: GUUCCGUUGGCGUAAUGGUAACGCGUCUCCCUCCUAAGGAGAAGACUGCGGGUUCGAGUCCCGUACGGAACG

Variants of: B1
Assay: yeast fitness, log relative to wild type (ln ratio); higher = fitter; tRNA-Arg(CCU), competitive growth, 37 C, 1 M NaCl
Method in brief: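 In BY4742 missing the chromosomal gene, a combinatorial tRNA-Arg(CCU) variant library was maintained on a HIS3 centromeric plasmid. Selection ran ~6.5 generations (~26.5 h) in SC-HIS 1M NaCl at 37 °C, following 4 generations in SC-HIS at 30 °C, with three outputs per input and variant counts by 125 bp paired-end Illumina sequencing. Fitness is the natural log of a genotype's generations relative to the wild type's, with generations taken as inverse-variance-weighted, OD-scaled log2 output/input frequency.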

Variant | yeast fitness (ln)
G1A U2G G6U A43C C46U A69G A70G C71U | -0.345
G1A U2G G6A C27U A43C A69G C71U | -0.673
G1A U2G G6A C46U C66U A70U C71U | -0.00784
U2C G6A A43C C46U A70G | -0.0922
G1A U2G G6U C27U C46U A70U | -0.217
U2C G6A A70G C71U | -0.105
G6A C27U A43C C66A A70U C71U | -0.37
G6A A43C A70U C71U | -0.266
U2G G6U C27U C46U C66U | -0.147
C27U A43C C46U C66U A70G C71U | -0.206
U2G C27U C46U A69G | -0.0724
G6U A69G A70G | -0.16
G1A C27U A43C C46U A69G | -0.116
U2G G6U C27U C46U C66A A70U | -0.0141
G1A U2C G6U C66A A69G A70U | 0.0124
U2G G6A C27U A43C C66A A70U | -0.176
U2G C27U A43C A69G A70U C71U | -0.364
G1A G6A C27U A69G A70G C71U | -0.344
G1A U2G G6A C66A A70U C71U | -0.119
G6U C27U C66U A70G C71U | -0.37
G1A G6U C46U C66U A70G | -0.195
U2C G6A C27U A43C C46U A70G | -0.133
G1A G6U A43C C66U A70G C71U | -0.424
G1A A43C C66U A69G C71U | -0.377

Variant | yeast fitness (ln)
U2C C46U A69G A70G | -0.016
C27U A43C C46U A69G A70U | -0.0621
G1A U2G C27U C66U | -0.174
G6U C27U A43C C46U C66A A69G C71U | -0.439
U2G G6U C27U C66U A70G C71U | -0.312
G1A U2G A43C C46U A70U | -0.163
C27U C66A A69G C71U | -0.184
U2G G6A C27U A43C C66A A69G A70U C71U | -0.548
U2G C27U A43C A69G C71U | -0.318
G1A U2C G6U C27U A69G A70U C71U | -0.467
U2C G6A C27U C46U A69G A70U | -0.152
G1A U2G C27U A43C C46U C66U A69G A70G | -0.282
G6A C66U A69G | -0.0231
G1A U2G G6U A43C C66U A69G A70U C71U | -0.4
U2G G6A C27U A43C C66A A69G A70G C71U | -0.366
C66U A69G | -0.168
G6A C66U A69G C71U | -0.085
G1A G6A A43C C66U A70U C71U | -0.405
G1A U2G C27U A43C C66U A69G A70G C71U | -0.294
U2G C27U C46U C66A C71U | -0.163
G1A C27U A70G | -0.163
G1A G6A C46U C66A A69G A70G C71U | -0.151
G1A G6A A43C C66U | -0.195
U2G C27U C46U C66A A69G A70G | -0.163

Variant | yeast fitness (ln)
U2C G6A A43C C46U C66A C71U | -0.127
G1A U2G A43C C46U C66U A69G A70U C71U | -0.341
U2G G6U A43C C66U A69G A70U C71U | -0.468
C27U C46U C66U A70G C71U | -0.126
G6A C46U A69G | -0.469
G1A G6U A43C C46U A69G A70G | -0.281
G1A U2C G6U C27U A43C C46U C66U A70U C71U | -0.315
G1A U2G G6U C66U A70G | -0.199
U2G C27U A43C C46U C66A A69G A70U | -0.175
G1A U2C C46U C66U A70G | -0.129
G6U A43C C46U C66U A70U C71U | -0.359
G1A U2G G6A A43C C66U A69G A70U C71U | -0.396
G1A U2C C27U A43C C46U A70G C71U | -0.012
G1A A69G A70U | -0.0407
U2G C46U C66U A69G | -0.119
G1A U2G G6U A43C C46U C66A A69G A70G C71U | -0.378
G1A A43C | -0.119
G6U C27U A43C C66U A70G | -0.407
G6U C27U C46U C66U A69G A70U | -0.308
A43C A70U | -0.0384
G1A U2C G6U A43C A69G A70U C71U | -0.248
G6A C46U A69G C71U | -0.109
G6U A43C C46U A70G | -0.164
U2G G6A C66U A70U | 0.001

Variant | yeast fitness (ln)
U2C C27U A43C A70U | -0.152
U2G A43C C66A A70G | -0.103
U2C G6U A43C C66U | -0.161
G6A C27U A43C C46U C66A A70U C71U | -0.346
U2G G6A C46U C66A A70G C71U | -0.148
G1A U2G A43C C66U A70G | -0.214
U2C C66A A70G C71U | -0.196
G6U C27U A70G | -0.302
U2G C27U A43C C46U C66U A69G A70U | -0.221
G1A G6U C27U A43C C46U C66U A69G A70G | -0.353
U2G G6A C27U A43C C66A A70G | -0.195
C27U A69G A70U C71U | -0.294
G1A U2C C66U A69G A70U | -0.245
G1A G6U A70G | -0.192
G6A C27U C46U A70G | -0.132
G1A G6U C27U A43C C46U C66A A69G A70U C71U | -0.426
G1A U2G G6U C27U C46U C66A | -0.2
U2G G6U C46U C66U A70U C71U | -0.643
G1A A69G C71U | -0.0087
G6U C27U C46U C66U A70G C71U | -0.245
C27U A43C C66U A69G A70G | -0.255
G1A G6A A43C C46U C66A A69G A70G C71U | -0.261
U2G A43C C46U C66U A70U | -0.101
G1A G6U C27U A43C C46U C66U C71U | -0.364

Variant | yeast fitness (ln)
U2C G6A C27U A43C C46U A69G A70G C71U | -0.13
U2G G6U C46U C66U A69G A70G | -0.162
G1A G6U C27U C66A A69G C71U | -0.388
G1A U2G C27U C46U A69G C71U | -0.206
U2G G6U C27U A43C A70G C71U | -0.329
G1A G6U C27U A43C C46U A69G A70G C71U | -0.414
G1A U2G C27U A43C C46U C66U A69G A70U C71U | -0.5
G6U C66U A70U C71U | -0.315
G1A A43C C46U C66U | -0.151
G1A G6U C27U C46U A69G A70G | -0.307
U2C G6A A43C A70U C71U | -0.126
U2G G6A A43C C66U A70U | -0.0213
G1A C27U C46U | -0.0938
G1A A43C C46U A70G | -0.166
G1A G6U A43C C46U C66A A70U | -0.242
G6U C46U C66U A69G A70U C71U | -0.434
U2G C66U A69G | -0.195
U2G C46U C66A A69G A70G C71U | -0.139
C27U C66U A69G A70U | -0.143
G1A U2G G6A C27U C46U A70U | -0.189
U2G G6U A43C A69G A70U | -0.227
G1A U2C C27U A43C A69G A70U C71U | -0.345
U2G C46U C66A A69G A70U C71U | -0.34
G1A U2C G6U A43C C46U C66A A70G | -0.000562

Variant | yeast fitness (ln)
U2G C66A A70G C71U | -0.168
G1A G6U C27U A43C C46U A69G A70U | -0.347
G1A U2C G6A C27U A43C C46U C66U A70G | -0.155
G1A U2C G6U C27U C46U A69G C71U | -0.166
U2G G6U C66U A69G A70G C71U | -0.235
U2C C27U C46U C66U A70U | -0.0783
G1A U2G G6U A43C C66U A69G C71U | -0.437
G6A C27U C46U C66U A69G | -0.0373
G1A G6A C66A A70U | -0.0411
G6U A43C C46U A70U | -0.173
G1A C46U C66U C71U | -0.0203
G6A C27U A43C C46U A69G A70G C71U | -0.306
G1A U2C G6A C66U A70U C71U | -0.159
G1A U2G G6U C27U C71U | -0.358
U2C C27U A43C C46U A70U | -0.14
G1A U2G G6U C46U C66U A70U | -0.184
G1A C27U A43C C46U C71U | -0.0315
U2C A70G | 0.00112
U2G C27U | -0.0566
U2G G6U C46U C66A | -0.0648
U2G A43C A69G | 0.00792
G1A U2G G6U C27U C46U A70G | -0.274
U2C G6U C27U A43C C46U C66A | 0.00284
G1A G6A A69G C71U | -0.146

Variant | yeast fitness (ln)
U2G G6A A70U C71U | -0.107
U2C G6U A43C C66U C71U | -0.349
U2C G6U C66U A70U | -0.0735
U2G G6A C66U A70U C71U | -0.0405
G1A G6U C46U C66U A69G A70U C71U | -0.441
G1A U2G C27U C66U A69G C71U | -0.395
G1A U2C G6A C66U A70G | -0.00694
G1A U2C G6U C27U A43C A70G C71U | -0.22
U2G C46U | -0.0208
C27U C46U A69G A70U C71U | -0.248
A43C C46U C66U A70G C71U | -0.149
G1A U2G G6U C27U A43C C71U | -0.329
U2G C46U C66A C71U | -0.0426
U2G A43C C46U C66U A70G C71U | -0.156
U2C G6U C27U A43C C66A | -0.104
U2G G6A C27U C46U C66U A70G C71U | -0.165
G1A U2G G6U C27U A43C C46U C66A A69G A70G C71U | -0.337
U2G C27U A43C C46U C66A A70G C71U | -0.162
G6U C27U C46U C66A A69G A70G C71U | -0.254
G1A U2G G6U C66A A69G A70U C71U | -0.335
U2G G6U C66U C71U | -0.203
U2G G6U C27U C46U C66U C71U | -0.246
U2G C27U A69G A70G | -0.217
